6 compounds from paper PMC4829350 (Biochimica et biophysica acta, 2014) can be followed below.

For assay [1], the target named is ChT-L active center of the proteasome (NMR) (Heterocephalus glaber, UniProt G5ASK0). The experiment in a line: Peptidolytic assay, ChT-L activity, naked mole-rat liver subcellular fractions. The class given is biochemical.
Assay [2] has as its target T-L active center of the proteasome (NMR) (Heterocephalus glaber, UniProt A0A0P6JE03). The experiment in a line: Peptidolytic assay, T-L activity, naked mole-rat liver subcellular fractions. The class given is biochemical. To be noted: read-out: T-L IC50 NMR, cytosolic fraction, ± S.E.
Assay [3] has as its target T1, ChT-L active center of the proteasome (mouse) (Mus musculus, UniProt O55234).
T1 sequence (O55234 60-264): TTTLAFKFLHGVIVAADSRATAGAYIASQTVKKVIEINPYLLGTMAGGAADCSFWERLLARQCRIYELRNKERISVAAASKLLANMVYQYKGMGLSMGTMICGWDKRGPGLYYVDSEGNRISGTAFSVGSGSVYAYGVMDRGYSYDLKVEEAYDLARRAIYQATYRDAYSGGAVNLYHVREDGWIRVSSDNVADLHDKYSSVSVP
The experiment in a line: Peptidolytic assay, ChT-L activity, mouse liver subcellular fractions. The class given is biochemical.

Assay [4] addresses T2, T-L active center of the proteasome (mouse) (Mus musculus, UniProt P70195).
T2 sequence (P70195 44-277): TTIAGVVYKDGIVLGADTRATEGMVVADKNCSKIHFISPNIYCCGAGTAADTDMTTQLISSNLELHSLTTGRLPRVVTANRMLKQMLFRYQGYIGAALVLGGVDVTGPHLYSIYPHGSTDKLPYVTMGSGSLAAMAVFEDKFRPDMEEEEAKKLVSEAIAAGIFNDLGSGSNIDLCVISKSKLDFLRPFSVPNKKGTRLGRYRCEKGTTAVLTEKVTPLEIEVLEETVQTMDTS
The experiment in a line: Peptidolytic assay, T-L activity, mouse liver subcellular fractions. The class given is biochemical. An outline of the steps:
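Female mice aged 4–6 months; liver split into cytosolic, microsomal and nuclear fractions. T-L activity was read with a fluorogenic AMC peptide, against an AMC standard curve, as pmol AMC/min/μg protein. Inhibitor classes were titrated: boronate 5nM–10μM, lactone 0.2μM–8μM, aldehyde and vinyl sulfone 10μM–250μM. IC50 was taken as 50% activity loss, from exponential-decay or sigmoidal fits.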

Assay [5] addresses human 26S proteasome [h26S] (Homo sapiens, UniProt P20618+P28074). The experiment in a line: ChT-L activity of purified human 26S proteasome with supernatants or fractions. The class given is biochemical. To be noted: 10 nM BZ.
The test system of assay [6] is ProtNMR (naked mole-rat partially purified proteasome). The class given is biochemical, Heterocephalus glaber.
The target in assay [7] is T3, ProtMS (mouse partially purified proteasome) (Mus musculus, UniProt O55234).
T3 sequence (O55234 60-264): T1 sequence (O55234 60-264)
The class given is biochemical.

Assay [8] deals with naked mole-rat proteasome (ChT-L activity) with HSPs of NMR cytosol/supernatant. The class given is biochemical, Heterocephalus glaber. To be noted: for effect on inhibition resistance / sensitivity to inhibition: NMR cytosolic fraction or SNNMR + Prot, 20 μM MG132. An outline of the steps:
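HSP antibodies (anti-HSP72, -HSP40, -HSP25 or -HSP90; 10pg to 400pg, serially diluted in PBS/50% glycerol) or small-molecule HSP72 inhibitors (25nM to 1000nM; 10μM to 1000μM) added to NMR cytosolic lysate or 100,000xg supernatant. Incubated 1hr at 30°C with 1mM ATP. Human 26S or partially purified NMR proteasome then added. ChT-L activity read with Suc-LLVY-AMC ± 20μM MG132, as pmol AMC/min/μg protein.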

Assay [9] relates to human 26S proteasome [h26S] in SNNMR. The class given is biochemical. Conditions: h26S in SNNMR challenged with MG132. Summed up:
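Naked mole-rat liver cytosolic lysate or its high-speed supernatant was incubated at 30°C for 1hr with 1mM ATP plus anti-chaperone antibodies (HSP72, HSP40, HSP25, HSP90; 10pg–400pg) or HSP72 inhibitors (25nM–1000nM or 10μM–1000μM). Purified human 26S proteasome was then added, and ChT-L activity was read with Suc-LLVY-AMC ± 20μM MG132.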

The mark [10] stands for this setting: ChT-L IC50 Ms, cytosolic fraction, ± S.E.
Setting [11] is: sample ProtNMR + FT, 20 μM MG132.
Setting [12] is: sample ProtNMR + FT, 50 μM MG132.
[13] abbreviates: sample ProtNMR + R, 20 μM MG132.
Where [14] appears, read: sample ProtNMR + R, 50 μM MG132.
The mark [15] stands for this setting: sample ProtNMR + SN, 20 μM MG132.
Setting [16] is: sample ProtNMR + SN, 50 μM MG132.
Setting [17] is: sample ProtMS + FT, 20 μM MG132.
[18] abbreviates: sample ProtMS + FT, 50 μM MG132.
Where [19] appears, read: sample ProtMS + SN, 20 μM MG132.
The mark [20] stands for this setting: sample ProtMS + SN, 50 μM MG132.

Read-outs that look alike come from different tables or passages of the source. Residues, ends and D or L forms follow the SMILES beside them. *: point of attachment. Cbz = O=C(OCc1ccccc1)*

Broadly, the IC50 is the concentration at which inhibition is half-maximal. Regarding `CC(C)CC(C=CS(C)(=O)=O)NC(=O)[C@H](CC(C)C)NC(=O)[C@H](CC(C)C)NC(=O)CCCCCNC(=O)CCCCCNC(=O)CCCCCNC(=O)CC12CC3CC(CC(C3)C1)C2` (stereo partly drawn) [Adh (VS), adamantane-acetyl-(6-aminohexanoyl)3-(leucinyl)3-vinyl-(methyl)-sulfone], the “ChT-L IC50 in naked mole-rat relative to mouse cytosolic extracts” value in assay [1] (cytosolic extracts) is 22 fold. Also, the IC50 is 125 ± 5.6 µM in [1] (read-out: ChT-L IC50 NMR, cytosolic fraction, liver, ± S.E.); 80.6 ± 2.5 µM in assay [2]; 5.56 ± 1.57 µM in assay [3] (read-out: ChT-L IC50 Ms, cytosolic fraction, ± S.E.); 16.2 ± 1.9 µM in assay [4] (read-out: T-L IC50 Ms, cytosolic fraction, ± S.E.).
For `CC(C)C[C@H](NC(=O)[C@H](Cc1ccccc1)NC(=O)c1cnccn1)B(O)O` [BZ, bortezomib], the “ablation of ChT-L activity of h26S” value in assay [5] (h26S without fr.23) turned out to be 75%. The “reduction of ChT-L activity of h26S” value in assay [5] (in the presence of fr. 23) is given as 30%.
As for `CC(=O)N[C@@H](CSC(=O)[C@]1([C@@H](O)C(C)C)NC(=O)[C@H](C)[C@@H]1O)C(=O)O` [LC, lactacystin], 0.156 ± 0.005 µM corresponded to half-maximal inhibition in assay [3] (setting [10]) (IC50).
As usually defined, the % Inhibition is how much of the control response was suppressed. Usually inhibition stands for the percentage by which the read-out fell short of the control. `CC(C)C[C@@H](C=O)NC(=O)[C@H](CC(C)C)NC(=O)[C@H](CC(C)C)NC(=O)OCc1ccccc1` [MG132, N-(benzyl-oxycarbonyl) leucinyl-leucinyl-leucinal] (Cbz-Leu-Leu-Leu-aldehyde): the “ChT-L activity, Mean ± SE” value in [6] (sample ProtNMR + FT (flow-through), 10 μM MG132) was 40 ± 18 pmol AMC/min/μg protein; in assay [6] (setting [11]), 27 ± 18 pmol AMC/min/μg protein; in assay [6] (setting [12]), 16 ± 13 pmol AMC/min/μg protein; in assay [6] (sample ProtNMR + R (retentate), 10 μM MG132), 542 ± 181 ^# pmol AMC/min/μg protein; in [6] (setting [13]), 479 ± 146 ^# pmol AMC/min/μg protein; in assay [6] (setting [14]) it was 378 ± 104 ^# pmol AMC/min/μg protein. Moreover, the “ChT-L activity, Mean ± SE” value in assay [6] (sample ProtNMR + SN (NMR supernatant), 10 μM MG132) is 488 ± 58 ^# pmol AMC/min/μg protein; in assay [6] (setting [15]) it was 499 ± 71 ^# pmol AMC/min/μg protein; in assay [6] (setting [16]), 327 ± 104 ^# pmol AMC/min/μg protein; in [6] (sample ProtNMR, 10 μM MG132), 72 ± 13 pmol AMC/min/μg protein; in assay [6] (sample ProtNMR, 20 μM MG132), 43 ± 0.3 pmol AMC/min/μg protein; in assay [6] (sample ProtNMR, 50 μM MG132), 23 ± 1.0 pmol AMC/min/μg protein. Further, the “ChT-L activity, Mean ± SE” value in assay [7] (sample ProtMS + FT (flow-through), 10 μM MG132) is listed as 17 ± 0.3 pmol AMC/min/μg protein; in assay [7] (setting [17]), 15 ± 3.0 pmol AMC/min/μg protein; in [7] (setting [18]) it was 3.0 ± 1.9 pmol AMC/min/μg protein; in [7] (sample ProtMS + R (retentate), 10 μM MG132) it was 178 ± 72 ^# pmol AMC/min/μg protein; in assay [7] (sample ProtMS + R, 20 μM MG132) it was 172 ± 70 ^# pmol AMC/min/μg protein; in assay [7] (sample ProtMS + R, 50 μM MG132) it was 89 ± 12 ^# pmol AMC/min/μg protein. Further, the “ChT-L activity, Mean ± SE” value is reported as 126 ± 22 ^# pmol AMC/min/μg protein in assay [7] (sample ProtMS + SN (NMR supernatant), 10 μM MG132); 116 ± 20 ^# pmol AMC/min/μg protein in assay [7] (setting [19]); 84 ± 34 ^# pmol AMC/min/μg protein in [7] (setting [20]); 25 ± 0.1 pmol AMC/min/μg protein in [7] (sample ProtMS, 10 μM MG132); 17 ± 0.2 pmol AMC/min/μg protein in assay [7] (sample ProtMS, 20 μM MG132); 11 ± 0.1 pmol AMC/min/μg protein in assay [7] (sample ProtMS, 50 μM MG132). The “% Inhibition” value in assay [6] (sample ProtNMR + FT, 10 μM MG132) came out at 83.1%; in [6] (setting [11]) it was 88.6%; in assay [6] (setting [12]) it was 93.2%; in assay [6] (sample ProtNMR + R, 10 μM MG132), 31.0%; in [6] (setting [13]), 39.0%; in assay [6] (setting [14]) it was 51.8%. Besides, the “% Inhibition” value in assay [6] (sample ProtNMR + SN, 10 μM MG132) is on record as 51.7%; in [6] (setting [15]), 50.6%; in [6] (setting [16]), 67.7%; in assay [6] (sample ProtNMR, 10 μM MG132), 86.0%; in assay [6] (sample ProtNMR, 20 μM MG132) it was 91.6%; in assay [6] (sample ProtNMR, 50 μM MG132), 95.5%. For the same compound, the inhibition at 10 µM in [7] (sample ProtMS + FT, 10 μM MG132) amounted to 85.5%; in [7] (sample ProtMS + R, 10 μM MG132) it was 36.9%; in assay [7] (sample ProtMS + SN, 10 μM MG132), 52.1%; in assay [7] (sample ProtMS, 10 μM MG132) it was 87.6%. The inhibition at 20 µM was 87.2% in assay [7] (setting [17]); 39% in [7] (sample ProtMS + R, 20 μM MG132); 55.9% in assay [7] (setting [19]); 91.5% in assay [7] (sample ProtMS, 20 μM MG132). Further, the inhibition at 50 µM in [7] (setting [18]) is 97.4%; in assay [7] (sample ProtMS + R, 50 μM MG132), 68.4%; in assay [7] (setting [20]), 68.1%; in [7] (sample ProtMS, 50 μM MG132), 94.5%. The IC50 worked out at 8.22 ± 2.75 µM in assay [3] (setting [10]); 0.99 µM in assay [3] (ChT-L IC50 Ms, microsomal fraction); 4.6 ± 1.62 µM in [3] (ChT-L IC50 Ms, nuclear fraction, ± S.E.); 14.6 ± 4.4 µM in assay [4] (T-L IC50 Ms, cytosolic fraction, ± S.E.); 6.63 µM in [4] (T-L IC50 Ms, microsomal fraction); 12.8 ± 4.7 µM in assay [4] (T-L IC50 Ms, nuclear fraction, ± S.E.).
For the compound `N#Cc1ccc(COC[C@H]2O[C@@H](n3c(NCc4ccc(Cl)c(Cl)c4)nc4c(N)ncnc43)[C@H](O)[C@@H]2O)cc1` [VER155008], the “effect on inhibition resistance / sensitivity to inhibition” value in assay [8] is reported as “did not disrupt the inhibition resistance”. For the same compound, the “effect on proteasome activity associated with SNNMR” value in assay [8] (titration 25nM to 1000nM) is “had no effect”. Also, the “effect on inhibition resistance” value in assay [9] is recorded as “did not disrupt the inhibition resistance”.
In the case of `NS(=O)(=O)C#Cc1ccccc1` [pifithrin-μ], the “effect on inhibition resistance / sensitivity to inhibition” value in assay [8] was “attenuated resistance to inhibition”.
